We go through two compounds from ChEMBL document CHEMBL1140193, “Synthesis and anti-inflammatory evaluation of methylene bridged benzofuranyl imidazo[2,1-b][1,3,4]thiadiazoles” (Eur J Med Chem, 2008).

Data set [1] concerns Rattus norvegicus. The data set can be described thus: Toxicity in Wistar albino rat assessed as induction of haemorrhagic spots up to 3 g/kg, po after 8 hrs. The data set is classed as organism-based. As to conditions: in vivo, 3000 mg/kg. The method, boiled down: (§1)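 Acute toxicity: albino rats of either sex in groups of six, oral doses from 100 up to 3000 mg kg^-1. Rats observed continuously for 8 h for changes in motor activity, ataxia, tremors, convulsions, sedation and lacrimation. Ulceration and haemorrhagic spots also inspected.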

The test system of data set [2] is Rattus norvegicus. Nature of the data set: Toxicity in Wistar albino rat assessed as mortality up to 3 g/kg, po after 24 hrs. The data set is classed as organism-based. The note with it: in vivo, 3000 mg/kg. In a few lines: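 Albino rats of either sex, six per group, dosed orally from 100 up to 3000 mg kg^-1 body weight. Animals were watched continuously for 8 h for signs of acute toxicity such as altered motor activity, ataxia, tremors, convulsions, sedation and lacrimation, and were checked for mortality over a 24 h period. Food was withheld for 12 h before dosing.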

The test system of data set [3] is Rattus norvegicus. Nature of the data set: Antiinflammatory activity in Wistar albino rat assessed as inhibition of carrageenan-induced paw oedema at 100 mg/kg, po measured 0.5 hrs after carrageenan challenge. It is filed as functional. In a few lines:
(§2)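 Albino rats, 6 per group, dosed orally at 100 mg kg^-1; ibuprofen 100 mg kg^-1 as standard. One hour after dosing, 0.1 ml of 1% carrageenan with 2% gum acacia in normal saline injected subplantar into the right hind paw. Paw volume measured by plethysmometer; % inhibition versus control calculated. One-way ANOVA with Dunnett's t test.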

For data set [4], the system named is Rattus norvegicus. Nature of the data set: Toxicity in Wistar albino rat assessed as induction of convulsions and tremors up to 3 g/kg, po after 8 hrs. The note with it: in vivo, 3000 mg/kg. The data set is classed as organism-based. In a few lines: as §1
Data set [5] deals with Rattus norvegicus. The data set can be described thus: Analgesic activity in Wistar albino rat […] assessed as reaction time for tail withdrawal at 100 mg/kg, po after 300 mins by tail flick method. It is filed as functional. The method, boiled down:
(§3)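 Rat tail-flick test: latency for the rat to withdraw its tail from hot water at 55 ± 0.5 °C. Drugs given orally. Reaction time in seconds read at 60, 90, 120 and 300 min after dosing. Treated animals compared with control and with a nimesulide standard. Wistar albino rats, 150-200 g, either sex; food withdrawn 12 h before and during testing.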

Data set [6] concerns Rattus norvegicus. The data set can be described thus: Antiinflammatory activity in Wistar albino rat assessed as inhibition of carrageenan-induced paw oedema at 100 mg/kg, po measured 2 hrs after carrageenan challenge. It is filed as functional. In a few lines:
as §2
In general terms: In the carrageenan paw model, swelling and tenderness develop within hours.

Data set [7] has as its system Rattus norvegicus. The data set can be described thus: Antiinflammatory activity in Wistar albino rat assessed as inhibition of carrageenan-induced paw oedema at 100 mg/kg, po measured 1 hr after carrageenan challenge. It is filed as functional. In a few lines:
as §2

Data set [8] relates to Rattus norvegicus. Nature of the data set: Toxicity in Wistar albino rat assessed as induction of gastric ulceration up to 3 g/kg, po after 8 hrs. As to conditions: in vivo, 3000 mg/kg. It is filed as organism-based, Stomach. The method, boiled down:
as §1

The subject of data set [9] is Rattus norvegicus. Nature of the data set: Analgesic activity in Wistar albino rat […] assessed as increase in reaction time for tail withdrawal at 100 mg/kg, po after 180 mins by tail flick method. The data set is classed as functional. (Thermal pain tests record how soon the animal reacts.)
The subject of data set [10] is Rattus norvegicus. Nature of the data set: Analgesic activity in Wistar albino rat […] assessed as reaction time for tail withdrawal at 100 mg/kg, po after 60 mins by tail flick method. It is filed as functional. The method, boiled down: as §3
Data set [11] concerns Rattus norvegicus. Nature of the data set: Analgesic activity in Wistar albino rat […] assessed as reaction time for tail withdrawal at 100 mg/kg, po after 180 mins by tail flick method. It is filed as functional.
The subject of data set [12] is Rattus norvegicus. The data set can be described thus: Analgesic activity in Wistar albino rat […] assessed as reaction time for tail withdrawal at 100 mg/kg, po after 30 mins by tail flick method. The data set is classed as functional.
In data set [13] the test system is Rattus norvegicus. Nature of the data set: Antiinflammatory activity in Wistar albino rat assessed as inhibition of carrageenan-induced paw oedema at 100 mg/kg, po measured 3 hrs after carrageenan challenge. It is filed as functional. In a few lines: as §2
Data set [14] deals with Rattus norvegicus. The data set can be described thus: Toxicity in Wistar albino rat assessed as effect on motor activity up to 3 g/kg, po after 8 hrs. It is filed as organism-based. As to conditions: in vivo, 3000 mg/kg. In a few lines:
as §1

In data set [15] the test system is Rattus norvegicus. The data set can be described thus: Antiinflammatory activity in Wistar albino rat assessed as inhibition of carrageenan-induced paw oedema at 100 mg/kg, po measured 5 hrs after carrageenan challenge. The data set is classed as functional. In a few lines: as §2
Data set [16] deals with Rattus norvegicus. The data set can be described thus: Antiinflammatory activity in Wistar albino rat assessed as inhibition of carrageenan-induced paw oedema at 100 mg/kg, po measured 4 hrs after carrageenan challenge. It is filed as functional. The method, boiled down: as §2
Data set [17] concerns Rattus norvegicus. The data set can be described thus: Analgesic activity in Wistar albino rat […] assessed as reaction time for tail withdrawal at 100 mg/kg, po after 120 mins by tail flick method. It is filed as functional. In a few lines:
as §3

Data set [18] concerns Rattus norvegicus. Nature of the data set: Analgesic activity in Wistar albino rat […] assessed as increase in reaction time for tail withdrawal at 100 mg/kg, po after 300 mins by tail flick method. It is filed as functional. In a few lines: as §3
In data set [19] the test system is Rattus norvegicus. Nature of the data set: Toxicity in Wistar albino rat assessed as induction of sedation up to 3 g/kg, po after 8 hrs. The data set is classed as organism-based. The note with it: in vivo, 3000 mg/kg. In a few lines: as §1

One may read the inhibition in vivo as the percentage by which the read-out fell short of the control. For the compound `Cc1ccc2c(Cc3nn4c(C=O)c(-c5ccc(Br)cc5)nc4s3)coc2c1`, the Activity entry in data set [1] is “Non-toxic”; in data set [2], “Non-toxic”; in [4], “Non-toxic”; in data set [5], 7.55 s; in [8], “Non-toxic”; in data set [9], 238.53%. Besides, the Activity is 4.433 s in data set [10]; 9.083 s in data set [11]; 3.983 s in data set [12]; “Non-toxic” in data set [14]; 6.5 s in data set [17]; 181.4% in data set [18]. Moreover, the Activity entry in data set [19] is reported as “Non-toxic”. Further, the inhibition in vivo at 100 mg/kg amounted to 1.15% in data set [3]; 11.2% in [6]; 12.4% in data set [7]; 10.8% in data set [13]; 12.4% in [15]; 10.2% in data set [16].

Take `Cc1ccc2c(Cc3nn4cc(-c5ccc([N+](=O)[O-])cc5)nc4s3)coc2c1`: the Activity entry was “Non-toxic” in [1]; “Non-toxic” in [2]; “Non-toxic” in data set [4]; 8.35 s in [5]; “Non-toxic” in data set [8]; 268.98% in data set [9]. Besides, the Activity in [10] is listed as 7.4 s; in [11], 9.9 s; in [12], 4.65 s; in [14], “Non-toxic”; in [17] it was 9.567 s; in data set [18], 211.21%. Further, the Activity result in [19] was “Non-toxic”. The inhibition in vivo at 100 mg/kg in data set [3] is 0%; in data set [6], 24.3%; in [7], 13.4%; in [13] it was 40.9%; in data set [15], 49.8%; in [16] it was 45.7%.
